# In PMC7323586 (Journal of molecular biology, 2020):
# Assays:
# B. subtilis XPRT [1] = target: T1, B. subtilis XPRT (Bacillus subtilis, UniProt P42085); experiment: DRaCALA binding of 32P-labeled alarmones to XPRT; details: for nH (Hill coefficient from binding curve): DRaCALA binding curve, ± standard error
# In short: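 Purified hexahistidine-tagged B. subtilis XPRT at varied concentrations was mixed with 32P-labelled alarmone in 20 mM HEPES pH 8, 100 mM NaCl, 10 mM MgCl2. The label was added at 1:50–1:100 of the first synthesis elution fraction. After 10 min at room temperature, aliquots were spotted on nitrocellulose, dried ≥20 min and phosphorimaged. Fraction bound was edge-corrected and fitted to Y = (Bmax × X^h)/(Kd^h + X^h).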
# B. subtilis XPRT [2] = target: T1, B. subtilis XPRT; experiment: XPRT activity assay; format: biochemical; details: 1 mM PRPP, 50 μM xanthine; ± standard error
# In short: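 Xanthine started the reaction, and XMP was followed at A252 for 10 min (Δε 5350 M−1cm−1). Initial-velocity slopes were normalized to uninhibited controls and fitted to Y = 1/(1 + (X/IC50)^n), with n reported as napp.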
# XPRT = XPRT (Bacillus subtilis, UniProt P42085); experiment: XPRT interaction with ppApp; format: binding; details: data not shown
# B. subtilis XPRT [3] = target: T1, B. subtilis XPRT; experiment: Size exclusion chromatography of XPRT with ppGpp in the mobile phase; details: 35 μM ppGpp in the mobile phase, XPRT at 10 or 20 μM
# In short: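 Untagged (TEV-cleaved) XPRT at 10 or 20 μM was run on a Superose 12 column at 0.25 mL/min. The mobile phase was 20 mM HEPES pH 8, 300 mM NaCl, 10 mM MgCl2, with ppGpp at 35 μM final, after equilibration with ≥1 column volume. A280 traces were baseline-normalized. Predicted retention volumes (monomer 13.58, dimer 12.41) came from the 21038 Da molecular weight and a column standard curve.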
# B. subtilis XPRT [4] = target: T1, B. subtilis XPRT; experiment: biochemical
# B. subtilis = B. subtilis viability assay; format: cell-based, Bacillus subtilis; details: (p)ppGpp^0 xpt mutant B. subtilis, 1 mM xanthine
# In short: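 Strains were taken from single colonies, resuspended in S7 plus VILMTH amino acids, and spread on Spizizen casamino-acid agar for about 16 h at 30 °C. Cells were collected, diluted to OD600 0.01 in S7+VILMTH and grown to OD600 ≈ 0.2. After a t=0 sample, cultures were split and given 1 mM xanthine or water. Sampling was at 30, 60 and 120 min. Ten-fold dilutions were plated on LB for CFU/mL, in triplicate.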
# (p)ppGpp^0 B. subtilis = experiment: GTP levels by thin layer chromatography of 32P-orthophosphate-labeled cells; format: cell-based, Bacillus subtilis
# T1 sequence (P42085 whole entry): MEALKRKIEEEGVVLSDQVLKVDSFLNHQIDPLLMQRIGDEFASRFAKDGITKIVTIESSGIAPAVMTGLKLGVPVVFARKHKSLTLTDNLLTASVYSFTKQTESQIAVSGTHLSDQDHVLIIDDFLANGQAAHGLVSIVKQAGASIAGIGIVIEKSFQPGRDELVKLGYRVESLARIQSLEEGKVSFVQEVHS
# Chain of XPRT (P42085 whole entry): as above
SMILES,Kd (B. subtilis XPRT [1]),nH (Hill coefficient from binding curve) (B. subtilis XPRT [1]),napp (apparent Hill coefficient from inhibition curve) (B. subtilis XPRT [2]),also measured
Nc1nc2c(ncn2[C@@H]2O[C@H](COP(=O)(O)O)[C@@H](OP(=O)(O)OP(=O)(O)O)[C@H]2O)c(=O)[nH]1 [pGpp],760 ± 40 nM,2.3 ± 0.2,1.6 ± 0.1,–
Nc1ncnc2c1ncn2[C@@H]1O[C@H](COP(=O)(O)OP(=O)(O)O)[C@@H](OP(=O)(O)OP(=O)(O)O)[C@H]1O [ppApp],–,–,–,interaction with XPRT (XPRT): does not interact
Nc1nc2c(ncn2[C@@H]2O[C@H](COP(=O)(O)OP(=O)(O)O)[C@@H](OP(=O)(O)OP(=O)(O)O)[C@H]2O)c(=O)[nH]1 [ppGpp],950 ± 30 nM,2.1 ± 0.1,1.7 ± 0.1,effect on XPRT oligomeric state (B. subtilis XPRT [3]): stabilized the dimeric XPRT population
Nc1nc2c(ncn2[C@@H]2O[C@H](COP(=O)(O)OP(=O)(O)OP(=O)(O)O)[C@@H](OP(=O)(O)OP(=O)(O)O)[C@H]2O)c(=O)[nH]1 [pppGpp],9600 ± 2200 nM,1.3 ± 0.2,1.5 ± 0.1,Ki (B. subtilis XPRT [4]): 2500 nM
O=c1[nH]c(=O)c2nc[nH]c2[nH]1 [xanthine],–,–,–,"viability (colony forming units) (B. subtilis): unaffected; increase in (p)ppGpp^0 GTP levels ((p)ppGpp^0 B. subtilis; (p)ppGpp^0 B. subtilis during growth with xanthine): ~ 6 fold; GTP levels ((p)ppGpp^0 B. subtilis; (p)ppGpp^0 vs wild type B. subtilis, 1 mM xanthine, 30 min): elevated relative to wild type"
